How the values were obtained:
[1] = Rf is the resistance factor and is the ratio of the IC50 on the resistant cell line over the IC50 on the parental COR-L23/P cell line; conditions: human
Method in brief: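 Resistance factor computed as IC50 in COR-L23/R (MRP-overexpressing) divided by IC50 in COR-L23/P. Both IC50s come from a 5-6 day sulforhodamine B proliferation assay.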

[2] = system: NCI-H69; test: Rf is the resistance factor and is the ratio of the IC50 on the resistant cell line over the IC50 on the parental H69/P cell line; assay type: functional, Homo sapiens
Method in brief: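 Resistance factor computed as IC50 in H69/LX4 (Pgp-overexpressing) divided by IC50 in H69/P. Both IC50s come from a 5-6 day Alamar Blue proliferation assay.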

[3] = system: COR-L23; test: Cytotoxicity measured using the COR-L23 parental (COR-L23/P) human non small cell lung carcinoma cell line; assay type: functional, cell-based
Method in brief: (§1)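 COR-L23/P (parental) or COR-L23/R (MRP-overexpressing) human NSCLC cells; compound added, then 5-6 days incubation; proliferation read by sulforhodamine B staining.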

[4] = system: COR-L23; test: Cytotoxicity measured with the drug resistant human non small cell lung carcinoma cell line COR-L23 (COR-L23/R) which over expresses multidrug resistance associated with protein(MRP); assay type: functional, cell-based; method in brief: as §1
[5] = system: NCI-H69; test: Cytotoxicity measured using the drug resistant, P-glycoprotein (Pgp) expressing human small cell lung carcinoma cell line H69/LX4; assay type: functional, cell-based
Method in brief: (§2)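 H69/P (parental) or H69/LX4 (P-glycoprotein-overexpressing) human SCLC cells; compound added, then 5-6 days incubation; proliferation read with Alamar Blue.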

[6] = system: NCI-H69; test: Cytotoxicity measured using the H69 parental (H69/P) human small cell lung carcinoma cell line; assay type: functional, cell-based; method in brief: as §2
[7] = system: Mus musculus; test: pharmacokinetics in female BALB/c mice measured as AUC after 20 mg/kg iv administration; assay type: ADME, organism-based; parameters: dose 20 mg/kg, route intravenous; conditions: in vivo
Method in brief: (§3)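 Female Balb/c mice dosed intravenously at 20 or 50 mg/kg. Blood taken by cardiac puncture under anaesthesia into heparinized syringes at times from 2 min to 24 h. Plasma prepared by centrifugation and drug measured by HPLC; plasma PK parameters derived.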

[8] = system: Mus musculus; test: pharmacokinetics in female BALB/c mice measured as AUC after 50 mg/kg iv administration; assay type: ADME, organism-based; parameters: dose 50 mg/kg, route intravenous; conditions: in vivo; method in brief: as §3
[9] = system: Mus musculus; test: pharmacokinetics in female BALB/c mice measured as AUC after 50 mg/kg Preoral administration; assay type: ADME, organism-based; parameters: dose 50 mg/kg; conditions: in vivo, po
Method in brief: (§4)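 Female Balb/c mice given 50 mg/kg by oral gavage. Blood taken by cardiac puncture under anaesthesia into heparinized syringes at 2 min-24 h. Plasma analyzed by HPLC; plasma PK parameters derived, with oral bioavailability relative to iv dosing.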

[10] = pharmacokinetics in female BALB/c mice measured as Cl after 20 mg/kg iv administration; assay type: ADME, organism-based; parameters: dose 20 mg/kg, route intravenous; conditions: mouse, in vivo; method in brief: as §3
[11] = pharmacokinetics in female BALB/c mice measured as Cmax after 20 mg/kg iv administration; assay type: ADME, organism-based; parameters: dose 20 mg/kg, route intravenous; conditions: mouse, in vivo; method in brief: as §3
[12] = pharmacokinetics in female BALB/c mice measured as Cmax after 50 mg/kg iv administration; assay type: ADME, organism-based; parameters: dose 50 mg/kg, route intravenous; conditions: mouse, in vivo; method in brief: as §3
[13] = pharmacokinetics in female BALB/c mice measured as Cmax after 50 mg/kg Preoral administration; assay type: ADME, organism-based; parameters: route oral, dose 50 mg/kg; conditions: mouse, in vivo, po; method in brief: as §4
[14] = pharmacokinetics in female BALB/c mice measured as bioavailability (F) after 50 mg/kg peroral administration; assay type: ADME, organism-based; conditions: mouse, in vivo, po; method in brief: as §4
[15] = pharmacokinetics in female BALB/c mice measured as Cl after 50 mg/kg iv administration; assay type: ADME, organism-based; parameters: dose 50 mg/kg, route intravenous; conditions: mouse, in vivo; method in brief: as §3
[16] = pharmacokinetics in female BALB/c mice measured as Kel after 20 mg/kg iv administration; assay type: ADME, organism-based; parameters: dose 20 mg/kg, route intravenous; conditions: mouse, in vivo; method in brief: as §3
[17] = pharmacokinetics in female BALB/c mice measured as Kel after 50 mg/kg iv administration; assay type: ADME, organism-based; parameters: dose 50 mg/kg, route intravenous; conditions: mouse, in vivo; method in brief: as §3
[18] = pharmacokinetics in female BALB/c mice measured as Kel after 50 mg/kg Preoral administration; assay type: ADME, organism-based; parameters: dose 50 mg/kg; conditions: mouse, in vivo, po; method in brief: as §4
[19] = pharmacokinetics in female BALB/c mice measured as Vss after 20 mg/kg iv administration; assay type: ADME, organism-based; parameters: dose 20 mg/kg, route intravenous; conditions: mouse, in vivo, read-out: Vss; method in brief: as §3
[20] = pharmacokinetics in female BALB/c mice measured as Vss after 50 mg/kg iv administration; assay type: ADME, organism-based; parameters: dose 50 mg/kg, route intravenous; conditions: mouse, in vivo, read-out: Vss; method in brief: as §3

Row | SMILES | Rf [1] | Rf [2] | IC50 [3] [nM] | IC50 [4] [nM] | IC50 [5] [nM] | IC50 [6] [nM] | further results
1 | CN(C)CCNC(=O)c1cccc2nc3ccc4cc(O)ccc4c3nc12 | 1.4 | 1.8 | 67 | 96 | 193 | 109 | 
2 | CN(C)CCNC(=O)c1cccc2nc3ccc4c([N+](=O)[O-])cccc4c3nc12 | 1.2 | 1.3 | 20 | 24 | 120 | 96 | 
3 | COc1cccc2c1ccc1nc3cccc(C(=O)NCCN(C)C)c3nc12 | 1.4 | 1.4 | 14 | 20 | 49 |  | 
4 | CN(C)CCNC(=O)c1cccc2nc3ccc4c(O)cccc4c3nc12 | 1.1 | 1.4 | 15 | 17 | 48 | 35 | 
5 | CC[C@@]1(O)C(=O)OCc2c1cc1n(c2=O)Cc2cc3c(CN(C)C)c(O)ccc3nc2-1 [TOPOTECAN] |  | 3.9 | 13.2 | 20 | 62.9 |  | 
6 | COc1cccc2c1ccc1nc3cccc(C(=O)N[C@H](C)CN(C)C)c3nc12 | 1.2 | 1.2 | 10.1 | 12.1 | 29 |  | AUC [7]: 64 ug min m-1; AUC [8]: 156 ug min m-1; AUC [9]: 114 ug min m-1; clearance [10]: 6.3 mL/min; Cmax [11]: 800 ng/mL; Cmax [12]: 2900 ng/mL; Cmax [13]: 350 ng/mL; bioavailability [14]: 72%; clearance [15]: 6.4 mL/min; k el [16]: 7.33e-05 s⁻¹; k el [17]: 5e-05 s⁻¹; k el [18]: 3.33e-05 s⁻¹; Vd [19]: 1.3 L; Vd [20]: 1.9 L
7 | COc1cccc2c1C(=O)c1c(O)c3c(c(O)c1C2=O)C[C@@](O)(C(=O)CO)C[C@@H]3O[C@H]1C[C@H](N)[C@H](O)[C@H](C)O1 [DOXORUBICIN] |  | 142 | 20.1 | 319 | 3870 |  | 
8 | CN(C)CCNC(=O)c1cccc2nc3ccc4ccccc4c3nc12 | 1.4 | 1.9 | 102 | 140 | 130 |  | 
9 | COCCOc1cccc2c1ccc1nc3cccc(C(=O)NCCN(C)C)c3nc12 |  | 1.4 |  |  | 124 | 90 | 
10 | COc1cccc2c1ccc1nc3cccc(C(=O)NCCN(CCO)CCO)c3nc12 |  | 5.5 |  |  | 3380 | 614 | 
11 | COc1ccc2c(ccc3nc4cccc(C(=O)NCCN(C)C)c4nc32)c1 | 1.2 | 1.3 | 68 | 79 | 185 | 141 | 
12 | CN(C)CCNC(=O)c1cccc2nc3ccc4c(OCCCC#N)cccc4c3nc12 |  | 1.5 |  |  | 58 | 39 | 
13 | CN(C)CCNC(=O)c1cccc2nc3ccc4c(Br)cccc4c3nc12 |  | 2.2 |  |  | 171 | 77 | 
